Consider three compounds from ChEMBL document CHEMBL1142666, “Novel [2',5'-bis-O-(tert-butyldimethylsilyl)-beta-D-ribofuranosyl]- 3'-spiro-5''-(4''-amino-1'',2''-oxathiole-2'',2" -dioxide) derivatives with anti-HIV-1 and anti-human-cytomegalovirus activity” (J Med Chem, 2005).

Holding throughout (conditions): Homo sapiens
Assay [1] relates to MT4. Kind of assay: Effective concentration required to inhibit HIV-2 ROD in MT-4 cell culture. The assay is classed as functional, cell-based. A digest of the protocol: (§1)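 MT-4 cells (3 × 10^5/mL) infected at ~100 CCID50/mL and mixed with compound dilutions. Cytopathicity read by trypan blue exclusion at day 5. EC50 = concentration giving 50% protection against virus-induced loss of viability.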

Assay [2] deals with HEL. Description: Effective concentration required to inhibit HCMV Davis in HEL Cells. The assay is classed as functional, cell-based. Summed up: (§2)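 Confluent HEL cells infected with HCMV at 100 PFU/well. After 1-2 h, residual virus removed and MEM with 2% inactivated FCS added, with compound in duplicate at 5-fold dilution steps. After 7 days at 37 °C in 5% CO2, cells fixed with ethanol and Giemsa-stained; plaques or CPE scored microscopically. IC50 interpolated graphically; mean of two independent experiments.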

Assay [3] deals with CCRF-CEM. Description: Cytostatic concentration required to inhibit CEM cell proliferation. The assay is classed as functional. A digest of the protocol:
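CEM cells, mock-infected, grown with serial compound dilutions for 4 days. CC50 taken as the concentration that inhibits CEM cell proliferation by 50%.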

In assay [4] the test system is HEL. Kind of assay: Cytostatic concentration required to inhibit HEL cell proliferation. The assay is classed as functional. A digest of the protocol: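 HEL fibroblasts seeded at 5 × 10^3 cells/well and grown 24 h, then given compound in duplicate. After 3 days at 37 °C in 5% CO2, cell number read on a Coulter counter. CC50 = concentration reducing cell growth by 50%.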

Assay [5] has as its system HEL. Description: Minimal cytotoxic concentration required to cause microscopically visible alteration of cell morphology in HEL Cells. In kind it is functional. Summed up: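 Uninfected HEL cells exposed to compound. Minimum cytotoxic concentration is the lowest level giving a microscopically detectable change in cell morphology.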
Assay [6] deals with MT4. Kind of assay: Cytostatic concentration required to inhibit MT-4 cell proliferation. The assay is classed as functional. A digest of the protocol:
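Mock-infected MT-4 cells (3 × 10^5/mL) incubated with compound dilutions for 5 days. Viable cells counted by trypan blue exclusion. CC50 = concentration reducing viable MT-4 cell number by 50%.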

Assay [7] relates to HEL. Kind of assay: Effective concentration required to inhibit HCMV AD-169 in HEL Cells. The assay is classed as functional, cell-based. A digest of the protocol:
as §2

Assay [8] concerns CCRF-CEM. Kind of assay: Effective concentration required to inhibit HIV-1 IIIB in CEM cell culture. In kind it is functional, cell-based. A digest of the protocol:
(§3)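 CEM cells (4 × 10^5/mL) infected at ~100 CCID50/mL and mixed with compound dilutions. Giant cell formation scored microscopically at day 4. EC50 = concentration inhibiting virus-induced cytopathicity by 50%.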

The subject of assay [9] is MT4. Kind of assay: Effective concentration required to inhibit HIV-1 IIIB in MT-4 cell culture. The assay is classed as functional, cell-based. A digest of the protocol:
as §1

Assay [10] concerns CCRF-CEM. Kind of assay: Effective concentration required to inhibit HIV-2 ROD in CEM cell culture. In kind it is functional, cell-based. A digest of the protocol:
as §3

For assay [11], the system named is CCRF-CEM. Description: Cytostatic concentration of the cell proliferation. The assay is classed as functional.

Regarding `Cc1cn([C@@H]2O[C@H](CO[Si](C)(C)C(C)(C)C)[C@@]3(OS(=O)(=O)C=C3NCCC(=O)O)[C@H]2O[Si](C)(C)C(C)(C)C)c(=O)n(C)c1=O`, the EC50 (in general, the concentration at which the effect is half-maximal) with MT4 [1] was more than 50 µM; in the assay with HEL [2] it was 8 µM; in the assay with HEL [7] it was more than 16 µM; in the assay on CCRF-CEM [8], more than 10 µM; in the assay with MT4 [9], more than 50 µM; with CCRF-CEM [10], more than 10 µM. Besides, the results for the 50% cytotoxic concentration (CC50) in the assay with CCRF-CEM [3], in the assay on HEL [4] and in the assay with MT4 [6] were 19.4 µM, 34 µM and 11.5 µM, respectively. Moreover, in the assay with HEL [5], the MCC came to 80 µM.

Turning to `Cc1cn([C@@H]2O[C@H](CO[Si](C)(C)C(C)(C)C)[C@@]3(OS(=O)(=O)C=C3NCC(N)=O)[C@H]2O[Si](C)(C)C(C)(C)C)c(=O)n(C)c1=O`, the EC50 in the assay on MT4 [1] was more than 10 µM; in the assay with HEL [2] it was more than 3.2 µM; in the assay with HEL [7], more than 3.2 µM; in the assay on CCRF-CEM [8], more than 2 µM; in the assay with MT4 [9], more than 10 µM; in the assay with CCRF-CEM [10], more than 2 µM. Besides, the CC50 – broadly, the concentration giving 50% cytotoxicity – with CCRF-CEM [3] was 14.6 µM; in the assay on HEL [4], 13.5 µM; in the assay with MT4 [6], 14.9 µM. Moreover, the MCC in the assay with HEL [5] was determined as 16 µM.

For the compound `Cc1cn([C@@H]2O[C@H](CO[Si](C)(C)C(C)(C)C)[C@@]3(OS(=O)(=O)C=C3NCCC(N)=O)[C@H]2O[Si](C)(C)C(C)(C)C)c(=O)n(C)c1=O`, the EC50 in the assay with MT4 [1] is more than 10 µM; in the assay with HEL [2] it was 29 µM; in the assay on HEL [7], more than 16 µM; with CCRF-CEM [8], 5 µM; with MT4 [9], more than 10 µM; with CCRF-CEM [10], more than 10 µM. The CC50 amounted to 14.8 µM in the assay on HEL [4], 20 µM in the assay on MT4 [6] and 21 µM in the assay on CCRF-CEM [11]. The same compound displayed an MCC with HEL [5] not below 80 µM.
